Measurements from ChEMBL document CHEMBL1255358, “Relation between genetic markers of drug resistance and susceptibility profile of clinical Neisseria gonorrhoeae strains” (2008).

Legend:
Type in all cases: functional
[1] = tested on: Neisseria gonorrhoeae; experiment: Antimicrobial activity against Neisseria gonorrhoeae obtained from patient with uncomplicated gonorrhea assessed as percentage intermediate isolates by agar dilution method
Summary of the method: (§1)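 Agar dilution MICs on GC agar supplemented with PolyViteX, tested against penicillin, tetracycline and fluoroquinolones. Clinical isolates were shipped frozen on dry ice to a central laboratory, recovered from cryobeads on GC agar plates and subcultured once before testing. Strain ATCC 49226 served as the control. Isolates were classed susceptible, intermediate or resistant using current CLSI interpretive criteria.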

[2] = tested on: Neisseria gonorrhoeae; experiment: Antimicrobial activity against Neisseria gonorrhoeae obtained from patient with uncomplicated gonorrhea expressing penA and mtrR mutant gene assessed as percentage intermediate isolates by agar dilution method
Summary of the method: (§2)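 Clinical isolates shipped frozen on dry ice to a central lab, recovered from cryobeads onto GC agar and subcultured once. MICs were determined by agar dilution on GC agar supplemented with PolyViteX, with strain ATCC 49226 as control. Isolates were classed susceptible, intermediate or resistant by current CLSI criteria. Genotypes were assigned by PCR, and by minisequencing with MALDI-TOF mass spectrometry.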

[3] = tested on: Neisseria gonorrhoeae; experiment: Antimicrobial activity against Neisseria gonorrhoeae obtained from patient with uncomplicated gonorrhea expressing penA, penB and ponA mutant gene assessed as incidence of resistant isolates by agar dilution method; summary of the method: as §2
[4] = tested on: Neisseria gonorrhoeae; experiment: Antimicrobial activity against Neisseria gonorrhoeae obtained from patient with uncomplicated gonorrhea expressing penA, penB and ponA mutant gene assessed as percentage intermediate isolates by agar dilution method; summary of the method: as §2
[5] = tested on: Neisseria gonorrhoeae; experiment: Antimicrobial activity against Neisseria gonorrhoeae obtained from patient with uncomplicated gonorrhea expressing penA and mtrR mutant gene assessed as incidence of susceptible isolates by agar dilution method; summary of the method: as §2
[6] = tested on: Neisseria gonorrhoeae; experiment: Antimicrobial activity against Neisseria gonorrhoeae obtained from patient with uncomplicated gonorrhea expressing mtrR mutant gene assessed as incidence of susceptible isolates by agar dilution method; summary of the method: as §2
[7] = tested on: Neisseria gonorrhoeae; experiment: Antimicrobial activity against Neisseria gonorrhoeae obtained from patient with uncomplicated gonorrhea expressing penA, ponA and mtrR mutant gene assessed as incidence of susceptible isolates by agar dilution method; summary of the method: as §2
[8] = tested on: Neisseria gonorrhoeae; experiment: Antimicrobial activity against Neisseria gonorrhoeae obtained from patient with uncomplicated gonorrhea assessed as incidence of susceptible isolates by agar dilution method; summary of the method: as §1
[9] = tested on: Neisseria gonorrhoeae; experiment: Antimicrobial activity against Neisseria gonorrhoeae obtained from patient with uncomplicated gonorrhea expressing penA and ponA mutant gene assessed as incidence of resistant isolates by agar dilution method; summary of the method: as §2
[10] = tested on: Neisseria gonorrhoeae; experiment: Antimicrobial activity against Neisseria gonorrhoeae obtained from patient with uncomplicated gonorrhea expressing beta-lactamase TEM-1 mutant gene assessed as incidence of susceptible isolates by agar dilution method; summary of the method: as §2
[11] = tested on: Neisseria gonorrhoeae; experiment: Antimicrobial activity against Neisseria gonorrhoeae obtained from patient with uncomplicated gonorrhea expressing penA, penB, ponA and mtrR mutant gene assessed as percentage intermediate isolates by agar dilution method; summary of the method: as §2
[12] = tested on: Neisseria gonorrhoeae; experiment: Antimicrobial activity against Neisseria gonorrhoeae obtained from patient with uncomplicated gonorrhea assessed as incidence of resistant isolates by agar dilution method; summary of the method: as §2
[13] = tested on: Neisseria gonorrhoeae; experiment: Antimicrobial activity against Neisseria gonorrhoeae obtained from patient with uncomplicated gonorrhea expressing penB mutant gene assessed as incidence of susceptible isolates by agar dilution method
Summary of the method: (§3)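 Clinical N. gonorrhoeae isolates were shipped frozen on dry ice and recovered from cryobeads on GC agar. They were subcultured once and then tested by agar dilution on GC agar with PolyViteX supplement, with ATCC 49226 as the control strain. Susceptible, intermediate or resistant status was set by CLSI criteria. Genotype came from PCR for blaTEM-1/tet(M) and from primer-extension minisequencing with MALDI-TOF detection of SNPs.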

[14] = tested on: Neisseria gonorrhoeae; experiment: Antimicrobial activity against Neisseria gonorrhoeae obtained from patient with uncomplicated gonorrhea expressing penB mutant gene assessed as percentage intermediate isolates by agar dilution method; summary of the method: as §3
[15] = tested on: Neisseria gonorrhoeae; experiment: Antimicrobial activity against Neisseria gonorrhoeae obtained from patient with uncomplicated gonorrhea expressing penA mutant gene assessed as percentage intermediate isolates by agar dilution method; summary of the method: as §2
[16] = tested on: Neisseria gonorrhoeae; experiment: Antimicrobial activity against Neisseria gonorrhoeae obtained from patient with uncomplicated gonorrhea expressing penB mutant gene assessed as incidence of resistant isolates by agar dilution method; summary of the method: as §2
[17] = tested on: Neisseria gonorrhoeae; experiment: Antimicrobial activity against Neisseria gonorrhoeae obtained from patient with uncomplicated gonorrhea expressing penA, penB, ponA and mtrR mutant gene assessed as incidence of resistant isolates by agar dilution method; summary of the method: as §2
[18] = tested on: Neisseria gonorrhoeae; experiment: Antimicrobial activity against Neisseria gonorrhoeae obtained from patient with uncomplicated gonorrhea expressing penA, penB and mtrR mutant gene assessed as incidence of resistant isolates by agar dilution method; summary of the method: as §2
[19] = tested on: Neisseria gonorrhoeae; experiment: Antimicrobial activity against Neisseria gonorrhoeae obtained from patient with uncomplicated gonorrhea expressing penA mutant gene assessed as incidence of susceptible isolates by agar dilution method; summary of the method: as §2
[20] = tested on: Neisseria gonorrhoeae; experiment: Antimicrobial activity against Neisseria gonorrhoeae obtained from patient with uncomplicated gonorrhea expressing beta-lactamase TEM-1 mutant gene assessed as incidence of resistant isolates by agar dilution method; summary of the method: as §2
[21] = tested on: Neisseria gonorrhoeae; experiment: Antimicrobial activity against Neisseria gonorrhoeae obtained from patient with uncomplicated gonorrhea expressing mtrR mutant gene assessed as percentage intermediate isolates by agar dilution method; summary of the method: as §2
[22] = tested on: Neisseria gonorrhoeae; experiment: Antimicrobial activity against Neisseria gonorrhoeae obtained from patient with uncomplicated gonorrhea expressing mtrR mutant gene assessed as incidence of resistant isolates by agar dilution method; summary of the method: as §2
[23] = tested on: Neisseria gonorrhoeae; experiment: Antimicrobial activity against Neisseria gonorrhoeae obtained from patient with uncomplicated gonorrhea expressing penA and penB mutant gene assessed as incidence of susceptible isolates by agar dilution method; summary of the method: as §2
[24] = tested on: Neisseria gonorrhoeae; experiment: Antimicrobial activity against Neisseria gonorrhoeae obtained from patient with uncomplicated gonorrhea expressing penA, ponA and mtrR mutant gene assessed as percentage intermediate isolates by agar dilution method; summary of the method: as §2
[25] = tested on: Neisseria gonorrhoeae; experiment: Antimicrobial activity against Neisseria gonorrhoeae obtained from patient with uncomplicated gonorrhea expressing penA, penB and mtrR mutant gene assessed as percentage intermediate isolates by agar dilution method; summary of the method: as §2
[26] = tested on: Neisseria gonorrhoeae; experiment: Antimicrobial activity against Neisseria gonorrhoeae obtained from patient with uncomplicated gonorrhea expressing penA and ponA mutant gene assessed as percentage intermediate isolates by agar dilution method; summary of the method: as §2
[27] = tested on: Neisseria gonorrhoeae; experiment: Antimicrobial activity against Neisseria gonorrhoeae obtained from patient with uncomplicated gonorrhea expressing penA, penB and ponA mutant gene assessed as incidence of susceptible isolates by agar dilution method; summary of the method: as §2
[28] = tested on: Neisseria gonorrhoeae; experiment: Antimicrobial activity against Neisseria gonorrhoeae obtained from patient with uncomplicated gonorrhea expressing penA, penB and mtrR mutant gene assessed as incidence of susceptible isolates by agar dilution method; summary of the method: as §2
[29] = tested on: Neisseria gonorrhoeae; experiment: Antimicrobial activity against Neisseria gonorrhoeae obtained from patient with uncomplicated gonorrhea expressing penA, penB, ponA and mtrR mutant gene assessed as incidence of susceptible isolates by agar dilution method; summary of the method: as §2
[30] = tested on: Neisseria gonorrhoeae; experiment: Antimicrobial activity against Neisseria gonorrhoeae obtained from patient with uncomplicated gonorrhea expressing beta-lactamase TEM-1 mutant gene assessed as percentage intermediate isolates by agar dilution method; summary of the method: as §2
[31] = tested on: Neisseria gonorrhoeae; experiment: Antimicrobial activity against Neisseria gonorrhoeae obtained from patient with uncomplicated gonorrhea expressing penA and mtrR mutant gene assessed as incidence of resistant isolates by agar dilution method; summary of the method: as §2
[32] = tested on: Neisseria gonorrhoeae; experiment: Antimicrobial activity against Neisseria gonorrhoeae obtained from patient with uncomplicated gonorrhea expressing penA mutant gene assessed as incidence of resistant isolates by agar dilution method; summary of the method: as §2
[33] = tested on: Neisseria gonorrhoeae; experiment: Antimicrobial activity against Neisseria gonorrhoeae obtained from patient with uncomplicated gonorrhea expressing penA and penB mutant gene assessed as incidence of resistant isolates by agar dilution method; summary of the method: as §2
[34] = tested on: Neisseria gonorrhoeae; experiment: Antimicrobial activity against Neisseria gonorrhoeae obtained from patient with uncomplicated gonorrhea expressing penA and penB mutant gene assessed as percentage intermediate isolates by agar dilution method; summary of the method: as §2
[35] = tested on: Neisseria gonorrhoeae; experiment: Antimicrobial activity against Neisseria gonorrhoeae obtained from patient with uncomplicated gonorrhea expressing penA and ponA mutant gene assessed as incidence of susceptible isolates by agar dilution method; summary of the method: as §2
[36] = tested on: Neisseria gonorrhoeae; experiment: Antimicrobial activity against Neisseria gonorrhoeae obtained from patient with uncomplicated gonorrhea expressing penA, ponA and mtrR mutant gene assessed as incidence of resistant isolates by agar dilution method; summary of the method: as §2
[37] = tested on: Neisseria gonorrhoeae; experiment: Antimicrobial activity against Neisseria gonorrhoeae obtained from patient with uncomplicated gonorrhea expressing rpsJ mutant gene assessed as incidence of susceptible isolates by agar dilution method; summary of the method: as §3
[38] = tested on: Neisseria gonorrhoeae; experiment: Antimicrobial activity against Neisseria gonorrhoeae obtained from patient with uncomplicated gonorrhea expressing tetM mutant gene in combination with variants of other gene loci assessed as percentage intermediate isolates by agar dilution method; summary of the method: as §3
[39] = tested on: Neisseria gonorrhoeae; experiment: Antimicrobial activity against Neisseria gonorrhoeae obtained from patient with uncomplicated gonorrhea expressing tetM mutant gene in combination with variants of other gene loci assessed as incidence of resistant isolates by agar dilution method; summary of the method: as §3
[40] = tested on: Neisseria gonorrhoeae; experiment: Antimicrobial activity against Neisseria gonorrhoeae obtained from patient with uncomplicated gonorrhea expressing rpsJ mutant gene assessed as percentage intermediate isolates by agar dilution method; summary of the method: as §3
[41] = tested on: Neisseria gonorrhoeae; experiment: Antimicrobial activity against Neisseria gonorrhoeae obtained from patient with uncomplicated gonorrhea expressing rpsJ and penB mutant gene assessed as incidence of susceptible isolates by agar dilution method; summary of the method: as §3
[42] = tested on: Neisseria gonorrhoeae; experiment: Antimicrobial activity against Neisseria gonorrhoeae obtained from patient with uncomplicated gonorrhea expressing rpsJ and mtrR mutant gene assessed as incidence of susceptible isolates by agar dilution method; summary of the method: as §3
[43] = tested on: Neisseria gonorrhoeae; experiment: Antimicrobial activity against Neisseria gonorrhoeae obtained from patient with uncomplicated gonorrhea expressing rpsJ and penB mutant gene assessed as percentage intermediate isolates by agar dilution method; summary of the method: as §3
[44] = tested on: Neisseria gonorrhoeae; experiment: Antimicrobial activity against Neisseria gonorrhoeae obtained from patient with uncomplicated gonorrhea expressing rpsJ and mtrR mutant gene assessed as percentage intermediate isolates by agar dilution method; summary of the method: as §3
[45] = tested on: Neisseria gonorrhoeae; experiment: Antimicrobial activity against Neisseria gonorrhoeae obtained from patient with uncomplicated gonorrhea expressing rpsJ, penB and mtrR mutant gene assessed as incidence of susceptible isolates by agar dilution method; summary of the method: as §3
[46] = tested on: Neisseria gonorrhoeae; experiment: Antimicrobial activity against Neisseria gonorrhoeae obtained from patient with uncomplicated gonorrhea expressing rpsJ, penB and mtrR mutant gene assessed as percentage intermediate isolates by agar dilution method; summary of the method: as §3
[47] = tested on: Neisseria gonorrhoeae; experiment: Antimicrobial activity against Neisseria gonorrhoeae obtained from patient with uncomplicated gonorrhea expressing rpsJ and penB mutant gene assessed as incidence of resistant isolates by agar dilution method; summary of the method: as §3
[48] = tested on: Neisseria gonorrhoeae; experiment: Antimicrobial activity against Neisseria gonorrhoeae obtained from patient with uncomplicated gonorrhea expressing rpsJ mutant gene assessed as incidence of resistant isolates by agar dilution method; summary of the method: as §3
[49] = tested on: Neisseria gonorrhoeae; experiment: Antimicrobial activity against Neisseria gonorrhoeae obtained from patient with uncomplicated gonorrhea expressing tetM mutant gene in combination with variants of other gene loci assessed as incidence of susceptible isolates by agar dilution method; summary of the method: as §3
[50] = tested on: Neisseria gonorrhoeae; experiment: Antimicrobial activity against Neisseria gonorrhoeae obtained from patient with uncomplicated gonorrhea expressing rpsJ and mtrR mutant gene assessed as incidence of resistant isolates by agar dilution method; summary of the method: as §3
[51] = tested on: Neisseria gonorrhoeae; experiment: Antimicrobial activity against Neisseria gonorrhoeae obtained from patient with uncomplicated gonorrhea expressing rpsJ, penB and mtrR mutant gene assessed as incidence of resistant isolates by agar dilution method; summary of the method: as §3

CC1(C)S[C@@H]2[C@H](NC(=O)Cc3ccccc3)C(=O)N2[C@H]1C(=O)O [PENICILLIN G]
Activity [1]: 9.3% | Activity [2]: 60% | Activity [3]: 9.2% | Activity [4]: 82.8% | Activity [5]: 33.3% | Activity [6]: 100% | Activity [7]: 9.7% | Activity [8]: 90.7% | Activity [9]: 5.1% | Activity [10]: 0% | Activity [11]: 71.4% | Activity [12]: 0% | Activity [13]: 100% | Activity [14]: 0% | Activity [15]: 47.1% | Activity [16]: 0% | Activity [17]: 17.3% | Activity [18]: 0% | Activity [19]: 49% | Activity [20]: 83.3% | Activity [21]: 0% | Activity [22]: 0% | Activity [23]: 28.6% | Activity [24]: 82.3% | Activity [25]: 50% | Activity [26]: 79.5% | Activity [27]: 7.9% | Activity [28]: 50% | Activity [29]: 11.3% | Activity [30]: 16.7% | Activity [31]: 6.7% | Activity [32]: 3.9% | Activity [33]: 0% | Activity [34]: 71.4% | Activity [35]: 15.4% | Activity [36]: 8%

CN(C)[C@@H]1C(O)=C(C(N)=O)C(=O)[C@@]2(O)C(O)=C3C(=O)c4c(O)cccc4[C@@](C)(O)[C@H]3C[C@@H]12 [TETRACYCLINE]
Activity [37]: 30.5% | Activity [1]: 16.5% | Activity [38]: 0% | Activity [6]: 100% | Activity [39]: 100% | Activity [40]: 50.8% | Activity [8]: 83.5% | Activity [41]: 20.7% | Activity [12]: 0% | Activity [15]: 0% | Activity [42]: 26.9% | Activity [43]: 25.3% | Activity [44]: 26.9% | Activity [45]: 20.9% | Activity [46]: 23% | Activity [47]: 54% | Activity [21]: 0% | Activity [22]: 0% | Activity [48]: 18.7% | Activity [49]: 0% | Activity [50]: 46.2% | Activity [51]: 56.1%

O=C(O)c1cn(C2CC2)c2cc(N3CCNCC3)c(F)cc2c1=O [CIPROFLOXACIN]
Activity [1]: 0.7% | Activity [8]: 99.3% | Activity [12]: 0% | Activity [15]: 0%
